In brackets after ≈: the same amount, converted by molar mass. Activity calls are given as the source filed them. The calls are words filed in the database; no cut-off is given here.
What was measured:
Plasmodium falciparum [1] = assay: Antiplasmodial activity against Plasmodium falciparum 3D7A infected in red blood cells preincubated for 24 hrs followed by [3H]-hypoxanthine addition measured after 24 hrs by scintillation counting; format: functional, cell-based
Procedure, shortened: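 Whole-cell growth assay on sensitive P. falciparum strain 3D7A by [3H]hypoxanthine incorporation; two or three independent biological replicates per value.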

Liver = assay: Intrinsic clearance in human liver microsomes at 0.5 uM up to 45 mins in presence of NADPH by HPLC-MS/MS analysis; format: ADME, microsome; conditions: 0.75 h
Plasma [2] = assay: Drug level in Swiss CD1 mouse plasma treated with 5-([3,4'-Bipyridin]-2'-yl)-N-(4-(pyrrolidin-1-ylmethyl)phenyl)-1,3,4-oxadiazol-2-amine at 500 mg/kg, po by HPLC analysis; format: ADME, organism-based; conditions: in vivo
Procedure, shortened: (§1)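 Mice given high oral doses (250/300 and 500 mg/kg); plasma analysed by HPLC for parent compound and breakdown products, expressed as percentage levels.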

Plasma [3] = assay: Drug level in Swiss CD1 mouse plasma treated with 5-(3-(Pyridin-3-yl)-5-(trifluoromethyl)phenyl)-N-(4-(pyrrolidin-1-ylmethyl)phenyl)-1,3,4-oxadiazol-2-amine at 500 mg/kg, po by HPLC analysis; format: ADME, organism-based; conditions: in vivo; procedure, shortened: as §1
Plasmodium falciparum [4] = assay: Antimalarial activity against Plasmodium falciparum 3D7 0087/N9 infected in po dosed mouse assessed as average daily exposure in whole blood required to reduce parasitemia administered 3 days post infection dosed once a day for four consecutive days measured 7 days post dose; format: functional, organism-based
Plasmodium falciparum [5] = assay: Antimalarial activity against Plasmodium falciparum 3D7 0087/N9 infected in po dosed SCID mouse assessed as reduction in parasitemia administered 3 days post infection dosed once a day for four consecutive days measured after 7 days; format: functional; conditions: 3D7 0087/N9, po
Procedure, shortened: (§2)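 SCID mice engrafted with human parasite P. falciparum Pf 3D70087/N9; oral dosing started 3 days after infection, once daily for four consecutive days; parasitemia compared with untreated controls.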

[6] = Solubility of the compound in fasted state stimulated intestinal fluid at pH 6.5 by HPLC analysis; format: physicochemical; conditions: fasted state simulated intestinal fluid
Procedure, shortened: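 Solubility measured in fasted state simulated intestinal fluid, pH 6.5.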

Plasmodium falciparum [7] = assay: Ratio of IC50 for chloroquine/pyrimethamine-resistant Plasmodium falciparum V1/S infected in red blood cells to IC50 for wild type Plasmodium falciparum 3D7A infected in red blood cells; format: functional
[8] = Ratio of IC50 for chloroquine/pyrimethamine-resistant Plasmodium falciparum Dd2 infected in red blood cells to IC50 for wild type Plasmodium falciparum 3D7A infected in red blood cells; format: functional
Plasmodium falciparum [9] = assay: Ratio of IC50 for chloroquine/pyrimethamine/atovaquone-resistant Plasmodium falciparum Tm90C2B infected in red blood cells to IC50 for wild type Plasmodium falciparum 3D7A infected in red blood cells; format: functional
[10] = Lipophilicity, log D of compound at pH 7.4 by chromatographic method; format: physicochemical; conditions: buffer
[11] = Ratio of IC50 for chloroquine-resistant Plasmodium falciparum 2B12 infected in red blood cells to IC50 for wild type Plasmodium falciparum […] infected in red blood cells; format: functional
[12] = Chemical stability of compound in SGF media at pH 1.6 after 24 hrs; format: physicochemical; conditions: simulated gi fluid, pH 1.6, 24 h
Procedure, shortened: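 Stability in simulated gastric fluid at pH 1.6, held at 37 °C for up to 24 h; checked for degradation products.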

[13] = AUC in Swiss CD1 mouse plasma at 500 mg/kg, po; format: ADME, organism-based
Procedure, shortened: (§3)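 Female Swiss CD-1 mice given oral doses of 300 and 500 mg/kg; in-life observations, body weight evolution, relative organ weight, hematology and clinical chemistry recorded; plasma exposure measured at the highest dose; two independent experiments.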

Mus musculus [14] = assay: Toxicity in Swiss CD1 mouse assessed as effect on in life observation at 300 to 500 mg/kg, po measured up to 24 hrs post dose by Irwin test; format: organism-based; conditions: in vivo; procedure, shortened: as §3
Mus musculus [15] = assay: Toxicity in Swiss CD1 mouse assessed as effect on body weight evolution at 300 to 500 mg/kg, po measured up to 24 hrs post dose by Irwin test; format: organism-based; conditions: in vivo; procedure, shortened: as §3
Mus musculus [16] = assay: Toxicity in Swiss CD1 mouse assessed as effect on organ weight at 300 to 500 mg/kg, po measured up to 24 hrs post dose by Irwin test; format: organism-based; conditions: in vivo; procedure, shortened: as §3
[17] = Ratio of TC50 for human HepG2 to IC50 for antiplasmodial activity against Plasmodium falciparum 3D7A infected in red blood cells
Procedure, shortened: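 Denominator is the asexual P. falciparum 3D7A IC50 from a [3H]hypoxanthine incorporation assay, using two or three independent biological replicates. Numerator is the 50% toxicity value in HepG2 cells, expressed as Tox50/Pf 3D7 IC50.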

Mus musculus [18] = assay: Toxicity in Swiss CD1 mouse assessed as passivity at 500 mg/kg, po measured up to 24 hrs post dose by Irwin test; format: organism-based; conditions: in vivo
Plasma [19] = assay: Drug metabolism in Swiss CD1 mouse assessed as 2-([3,4'-Bipyridine]-2'-carbonyl)-N-(4-(pyrrolidin-1-ylmethyl)-phenyl)hydrazinecarboxamide in plasma at 300 to 500 mg/kg, po by HPLC analysis; format: ADME, organism-based; conditions: in vivo; procedure, shortened: as §1
Plasmodium falciparum [20] = assay: Antimalarial activity against Plasmodium falciparum 3D7 0087/N9 infected in SCID mouse assessed as reduction in parasitemia at 67 mg/kg, po administered 3 days post infection dosed once a day for four consecutive days measured 7 days post dose; format: functional, organism-based; procedure, shortened: as §2

`Clc1cccc(Nc2nnc(-c3cccc(-c4cccnc4)c3)o2)c1` showed an IC50 (Plasmodium falciparum [1]) of 5530 nM and an intrinsic clearance (Liver) of 3.7 mL/min/g.
In the case of `CN1CCc2ccc(Nc3nnc(-c4cccc(-c5cccnc5)c4)o3)cc2C1`, the IC50 (Plasmodium falciparum [1]) is reported as 100 nM and the intrinsic clearance (Liver) is reported as 1.8 mL/min/g.
`CN1CCc2ccc(Nc3nnc(-c4cncc(-c5cccnc5)c4)o3)cc2C1` showed an IC50 (Plasmodium falciparum [1]) of 30 nM and an intrinsic clearance (Liver) of 1.45 mL/min/g.
`CN1CCc2ccc(Nc3nnc(-c4ccc(F)c(-c5cccnc5)c4)o3)cc2C1` showed an IC50 (Plasmodium falciparum [1]) of 480 nM and an intrinsic clearance (Liver) of 2.2 mL/min/g.
With `CN1CCc2ccc(Nc3nnc(-c4cc(F)cc(-c5cccnc5)c4)o3)cc2C1` the IC50 (Plasmodium falciparum [1]) was 50 nM and the intrinsic clearance (Liver) was < 0.5 mL/min/g.
With `O=C(O)c1cc(-c2cccnc2)ccn1` the Drug metabolism (Plasma [2]) was “Metabolite_Detected”.
For `CN1CCc2ncc(Nc3nnc(-c4cccc(-c5cccnc5)c4)o3)cc2C1`, the IC50 (Plasmodium falciparum [1]) was 20 nM.
With `c1ccc(Nc2nnc(-c3cccc(-c4cccnc4)c3)o2)cc1` the IC50 (Plasmodium falciparum [1]) was 1700 nM and the intrinsic clearance (Liver) was 1.8 mL/min/g.
In the case of `O=C(NNC(=O)c1cc(-c2cccnc2)cc(C(F)(F)F)c1)Nc1ccc(CN2CCCC2)cc1`, the Drug metabolism (Plasma [3]) is reported as “Metabolite_Detected”.
With `CN1Cc2ccc(Nc3nnc(-c4cccc(-c5cccnc5)c4)o3)cc2C1` the IC50 (Plasmodium falciparum [1]) was 70 nM and the intrinsic clearance (Liver) was 5.1 mL/min/g.
For `CN1CCc2ccc(Nc3nnc(-c4cc(-c5cccnc5)ccn4)o3)cc2C1`, the IC50 (Plasmodium falciparum [1]) was 200 nM, the AUCED90 (Plasmodium falciparum [4]) was 1.4 µg.hr/ml/day and the intrinsic clearance (Liver) was < 0.5 mL/min/g. The ED90 (Plasmodium falciparum [5]) was 33.8 mg/kg and the solubility [6] was 390 µg/mL (≈ 1010 µM).
In the case of `c1cncc(-c2ccnc(-c3nnc(Nc4ccc(CN5CCCC5)cc4)o3)c2)c1`, the “Ratio IC50” value (Plasmodium falciparum [7]) is reported as 1, the IC50 (Plasmodium falciparum [1]) is reported as 20 nM and the “Ratio IC50” value [8] is reported as 1. For the same compound, the “Ratio IC50” value (Plasmodium falciparum [9]) was 1, the ED90 (Plasmodium falciparum [5]) was 12.4 mg/kg and the solubility [6] was > 1000 µg/mL. For the same compound, the chromatographic logD [10] was 1.3, the “Ratio IC50” value [11] was 1 and the Stability [12] was “Stable”. The AUC [13] was 68900 ng·h/mL, the Activity (Mus musculus [14]) was “Non-Toxic” and the Activity (Mus musculus [15]) was “Non-Toxic”. For the same compound, the Activity (Mus musculus [16]) was “Non-Toxic”, the Ratio [17] was >1000 and the Activity (Mus musculus [18]) was “Toxic”. The Drug metabolism (Plasma [19]) was “Metabolite_Detected”.
For `FC(F)(F)c1cccc(Nc2nnc(-c3cccc(-c4cccnc4)c3)o2)c1`, the IC50 (Plasmodium falciparum [1]) was 690 nM and the intrinsic clearance (Liver) was 3.3 mL/min/g.
With `CN1CCc2ncc(Nc3nnc(-c4cc(-c5cccnc5)cc(C(F)(F)F)c4)o3)cc2C1` the IC50 (Plasmodium falciparum [1]) was 30 nM, the solubility [6] was 68 µg/mL (≈ 150 µM) and the Activity (Plasmodium falciparum [20]) was “inactive”.

From ChEMBL document CHEMBL4017499, “The Discovery of Novel Antimalarial Aminoxadiazoles as a Promising Nonendoperoxide Scaffold” (J Med Chem, 2017)
